Source: PubChem BioAssay
In the library only some 0.99% were active in any assay of this set; here they are far more common.
STK33 inh = inhibitors of purified STK33 kinase, primary screen, biochemical, ADP-Glo luminescence, homogeneous, cell-free | MBP phosphorylation | inhibition, % at 10 µM | 320,000 compounds, 0.073% hits | AID 2661, 2010;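 active = inhibition at or above 25%, using the most active replicate where run in duplicate; inactive = inhibition below 25%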
Rce1 inhib = yeast Rce1p protease inhibitors, primary screen, biochemical, fluorescence, cell-free homogeneous; CAAX prenyl protease 2 (Saccharomyces cerevisiae (strain ATCC 204508 / S288c)), Q03530; yeast membranes, quenched prenylated peptide cleavage fluorescence; calls only; 290,000 compounds, 0.27% hits; AID 2563, 2010;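 active = fall in fluorescence gain of 50% or more versus controls, with final raw signal at or below 3038400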;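 also: plate controls were neutral control wells for no effect and wells lacking membranes for full effect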
Target sequence (Q03530 whole entry, looked up): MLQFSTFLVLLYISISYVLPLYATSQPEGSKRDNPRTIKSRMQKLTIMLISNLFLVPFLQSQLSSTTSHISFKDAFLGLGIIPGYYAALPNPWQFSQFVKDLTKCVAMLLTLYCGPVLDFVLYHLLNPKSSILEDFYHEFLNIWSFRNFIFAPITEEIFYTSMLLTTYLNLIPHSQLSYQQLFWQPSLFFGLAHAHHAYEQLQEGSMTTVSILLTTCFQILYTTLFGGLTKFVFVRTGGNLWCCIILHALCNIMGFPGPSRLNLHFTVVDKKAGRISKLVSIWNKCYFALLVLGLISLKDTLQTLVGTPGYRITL
Dyrk1A ADPGlo = rat Dyrk1A kinase inhibitors, primary screen, biochemical, single point, plate reader; inhibition, % at 12.5 µM; ADP-Glo luminescence, NFATc1 peptide; Dual specificity tyrosine-phosphorylation-regulated kinase 1A (Rattus norvegicus), Q63470; AID 504441, 2011; 310,000 compounds, 0.43% hits; in the data active = inhibition above about 50%;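 also: plate controls were vehicle with enzyme for no effect and no enzyme for full effect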
GSK3beta inhib = human GSK3beta kinase inhibitors, primary screen, biochemical, cell-free homogeneous, HTS; AID 2097, 2009; Glycogen synthase kinase-3 beta (Homo sapiens), P49841; GST-GSK3beta kinase, ADP-Glo luminescence, 60 min; hits give low values; 300,000 compounds, 0.038% hits; activity score (negative = inhibition), % at 10 µM;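 active = more than half of replicate wells score below -50%, meaning over 50% inhibition versus plate controls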;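 also: 0% = median DMSO wells and -100% = median GW8510 positive control wells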
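test system = GST-tagged human GSK3beta kinase, cell-free | reagent = 25 µM ATP with peptide substrate | dosing = one dose of 10 µM per compound | schedule = 60 min reaction, RT | detection = luminescent ADP-Glo measurement of ADP formed | control set = DMSO neutral wells and GW8510 at 20 µM as positive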
GSK3A inh = blockers of GSK3A enzyme activity – biochemical, luminescence, cell-free homogeneous, HTS, primary screen. Glycogen synthase kinase-3 alpha (Homo sapiens), P49840. inhibition, % at 10 µM. 320,000 compounds, 0.1% hits. GSK-3 alpha kinase, ADP-Glo luminescence, 60 min;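 active = more than half of replicates show inhibition above 20%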;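 also: GST-tagged GSK-3 alpha with peptide substrate and 25 µM ATP; 0% = DMSO neutral wells and 100% = GW8510 positive control wells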
AI-2 QS modul = Vibrio harveyi AI-2 quorum sensing modulators, primary screen, JMH597 strain, luminescence/OD600 ratio. AID 2094, 2009. activity change, % at 7.5 µM. Vibrio harveyi JMH597 AI-2 luminescence/OD600 ratio, 9 h; hits give low values; strain lacks LuxN and CqsS sensors; 0 = neutral-control median. 300,000 compounds, 0.4% hits; in the data active = activity change below about -75%, passing the limit was not always enough;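 also: luminescence divided by OD600 gain over 9 h not by final OD600 alone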
ADP-Glo artifact = ADP-Glo luciferase interference without Dyrk1A, dose response, artefact control for Dyrk1A inhibitor project, biochemical, luminescence, cherry-pick, set 02. shares compounds with Dyrk1A ADPGlo. ADP-Glo luciferase artifact assay, no Dyrk1A. AC50, µM (doses to about 12 µM), without a hit: at the highest dose activity change, negative = inhibition. 1,300 tested, under 10 active;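 active = fitted half-maximal dose AC50 no more than ten times the top valid tested dose, with luminescence dropping as dose rises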
An asterisk follows results filed as active; i = inactive; nt = not tested or not shown.

SMILES	STK33 inh	Rce1 inhib	Dyrk1A ADPGlo	GSK3beta inhib	GSK3A inh	AI-2 QS modul	ADP-Glo artifact
CC(C)CC(NC(=O)C1CCC(C)CC1)C(=O)Nc1ccc2c(c1)OCCO2 (stereo not drawn)	1.6	i	56.3*	-0.4	-4.4	12.7	11.9%
COc1ccc(C)cc1NC(=O)CCc1ccc(S(=O)(=O)N2CCOCC2)cc1	0.2	nt	2.3	nt	1.7	nt	nt
Cc1ccc(N2CN=c3s/c(=C\c4ccccn4)c(=O)n3C2)cc1	-0.7	i	52.0*	-0.2	-1.3	24.8	6.3%
CCCCCC1CC(CC(C)C(=O)Nc2nncs2)C(=O)O1 (stereo not drawn)	-2.8	i	56.6*	-2.1	0.9	15.7	8.8%
Oc1ccc(/C=N/n2c(C3CCCCC3)n[nH]c2=S)c(O)c1	11.7	i	82.7*	-10.2	20.0	22.3	8.9%
O=C(O)c1ccc(-c2ccc(/C=N/Nc3ccc([N+](=O)[O-])cc3)o2)cc1	0.6	i	6.7	-0.1	1.5	14.7	nt
O=C(COC(=O)CNC(=O)c1ccco1)Nc1ncc(Cl)cc1Cl	8.3	nt	nt	nt	1.6	nt	nt
Cc1ccc(-c2csc3ncnc(SCC(=O)O)c23)cc1	6.0	i	76.1*	4.3	-0.3	31.3	8.5%
COc1ccc2cc(C(=O)N/N=C/c3cc(OC)c(OC)c(OC)c3)[nH]c2c1	0.0	i	53.9*	-1.3	3.1	28.9	8.8%
O=C(c1cc(Br)c(Br)s1)N1CCc2ccccc2C1	0.4	nt	9.2	nt	-1.1	nt	nt
CSCC[C@H](N)C(=O)NCC1CCC(C(=O)Nc2ccc3c(c2)OCO3)CC1 (stereo partly drawn)	0.0	nt	-4.1	0.5	-1.0	6.2	nt
O=C(Nc1nc2ccc([N+](=O)[O-])cc2s1)C1CCCO1 (stereo not drawn)	5.2	i	65.9*	-2.8	-1.0	-3.0	7.8%
COc1ccc(N2C(=O)C3CCCN3C2c2cc(OC)c(OC)c(OC)c2)cc1 (stereo not drawn)	1.0	i	61.5*	0.7	nt	11.8	9.4%
Oc1ccc(-c2csc(NCc3ccco3)n2)cc1	0.7	i	52.1*	-1.3	4.9	4.8	5.8%
O=C(Nc1ccc(F)cc1)C(=O)c1c(O)[nH]c2ccc([N+](=O)[O-])cc12	0.7	i	56.5*	-2.8	-0.6	40.9	7.4%
COc1cccc(Nc2ncnc3ccccc23)c1	3.9	i	73.3*	-6.9	0.7	23.8	9.3%
COc1ccc2c(c1)CCc1cn[nH]c1-2	-0.3	i	50.5*	-1.9	0.0	34.5	6.9%
Cc1[nH]nc2c1-c1nc3ccccc3nc1C(C)(C)C2	10.1	i	79.8*	-5.3	36.2	8.9	8.6%
COc1ccc(C(C)=O)cc1COC(=O)CCNS(=O)(=O)c1ccc(C(C)=O)cc1	-0.3	i	0.9	5.0	2.7	21.3	nt
Oc1cccc(NC(=S)N=Nc2c(O)[nH]c3ccccc23)c1	7.4	i	50.5*	-5.3	nt	35.6	11.8%
O=c1cc[nH]c2c1ccc1cccnc12	1.2	i	81.0*	-11.7	nt	7.2	9.5%
N/C(=N\O)c1ccc([N+](=O)[O-])s1	0.6	i	10.0	-0.5	1.0	63.0	nt
O=C1C=C(N2CCOCC2)c2ccccc2C1=O	4.5	i	56.4*	4.4	-2.6	34.7	8.9%
CCOC(=O)c1c(C)[nH]c(C)c1C(=O)COC(=O)c1ccc([N+](=O)[O-])s1	-0.1	nt	nt	nt	17.5	nt	nt
N#Cc1ccc(Cl)cc1NC(=O)CSc1nc2nc(-c3cccs3)cc(C(F)(F)F)c2c(=O)[nH]1	-0.5	i	nt	-25.0	nt	21.9	nt
SMILES	STK33 inh	Rce1 inhib	Dyrk1A ADPGlo	GSK3beta inhib	GSK3A inh	AI-2 QS modul	ADP-Glo artifact
Cc1ccc(C)c(NC(=O)Cc2nc(CNCC(C)C)cs2)c1	-1.5	nt	-4.7	-3.3	-0.7	-2.5	nt
O=C(C1CCN(S(=O)(=O)c2ccccc2F)CC1)N1CCN(Cc2ccc3c(c2)OCO3)CC1	-1.2	nt	4.0	nt	4.6	nt	nt
Cc1cc([N+](=O)[O-])nn1Cc1ccccc1F	0.1	i	50.9*	2.0	-2.9	-16.6	12.1%
COCCCN(C(C)=O)c1nc(-c2ccc(OC)cc2)cs1	-0.7	i	76.3*	-4.1	-0.2	-3.3	7.4%
CCOC(=O)CN1CC(C)(C)N(CC(=O)OCC)CC1(C)C	nt	nt	-1.6	nt	nt	nt	nt
CC(OC(=O)CCN=C1NS(=O)(=O)c2ccccc21)C(=O)Nc1ccc(F)cc1 (stereo not drawn)	0.0	i	-3.1	2.0	-0.3	16.8	nt
COc1ccc2c3c([nH]c2c1)C(C)N(CCC(=O)NN)CC3 (stereo not drawn)	1.5	i	74.2*	3.5	-0.3	8.1	9.6%
COc1cc(C(=O)Nc2cccc(-c3nncn3C)c2)cc(OC)c1OC	5.8	i	76.7*	1.6	-0.3	21.3	9.6%
Cc1ccc2nc(-c3ccccc3)cc(C(=O)N(C)CC(=O)Nc3ccccc3Br)c2c1	0.2	i	5.4	2.1	0.3	38.4	nt
O=C(Nc1ccccc1)[C@@H]1CC=C[C@@H]2CCN(Cc3ccccc3)C(=O)[C@@H]21	0.7	i	1.4	-2.1	-2.1	26.0	nt
NC(=O)N/N=C1\c2ccccc2-c2c(C(N)=O)cccc21	7.6	i	51.2*	2.3	5.2	9.8	10.3%
C=CCSc1nc(NC)c2sccc2n1	2.0	i	58.4*	1.4	8.2	1.8	3.3%
O=C(O)c1cccc(-c2ccc(/C=N/Nc3ccc([N+](=O)[O-])cc3)o2)c1	1.2	i	59.9*	-2.3	12.7	0.3	7.9%
COc1ccc2nc3c(cc2c1)c(NC(=O)C1CCCO1)nn3CC(C)C (stereo not drawn)	1.1	i	78.5*	-88.3*	98.8*	0.9	9.5%
CCN(C(=O)COC(=O)CCn1c(C)csc1=O)c1c(N)n(Cc2ccccc2)c(=O)[nH]c1=O	-0.8	nt	-3.6	nt	-5.3	nt	nt
Cc1ccc(C(=O)Cn2nnc(-c3ccccc3-n3cnnn3)n2)cc1	-0.4	i	2.2	0.0	0.3	-6.0	nt
CCN(CC)S(=O)(=O)c1ccc(Oc2ccccc2)cc1	nt	i	4.1	-1.6	nt	-31.5	nt
COc1ccc(-c2nn(-c3ccccc3)cc2CO)cc1	0.5	i	62.1*	-1.3	-0.7	5.3	12.9%
CCC(NC(=S)NC1CCCCC1)c1ccc(C(C)C)cc1 (stereo not drawn)	-1.5	i	-14.8	0.4	-2.3	22.0	nt
O=C(Nc1cccc(S(=O)(=O)NC2=NCCC2)c1)c1ccc(C(F)(F)F)cc1	-1.4	nt	nt	nt	-1.7	nt	nt
